Source: ChEMBL document CHEMBL4265940, “Synthesis of scutellarein derivatives with antiproliferative activity and selectivity through the intrinsic pathway” (Eur J Med Chem, 2018)
Activity calls are given as the source filed them. No cut-off for these calls is given here.

How the values were obtained:
L02 = experiment: Cytotoxicity against human LO2 cells assessed as decrease in cell viability after 72 hrs by MTT assay; type: cell-based; conditions: L02, 72 h
Method in brief: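 L-O2 normal human liver cells tested for growth inhibition by MTT. Formazan was dissolved in DMSO and optical density read. IC50 values were derived.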

MCF7 [1] = experiment: Antiproliferative activity against human MCF7 cells after 72 hrs by MTT assay; type: functional, cell-based; conditions: MCF7, 72 h
Method in brief: (§1)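 Log-phase tumour cells seeded and held 24 h at 37 °C in humidified 5% CO2, then exposed to test agents for 72 h. MTT (5 mg/mL stock) added for a further 4 h, formazan dissolved in DMSO with 10 min shaking at room temperature, optical density read, IC50 calculated.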

Bel-7402 = experiment: Antiproliferative activity against human Bel7402 cells after 72 hrs by MTT assay; type: functional, cell-based; conditions: Bel-7402, 72 h; method in brief: as §1
A549 = experiment: Antiproliferative activity against human A549 cells after 72 hrs by MTT assay; type: functional, cell-based; conditions: A549, 72 h; method in brief: as §1
MCF7 [2] = experiment: Cell cycle arrest in human MCF7 cells assessed as accumulation at G1 phase at 0.75 uM after 48 hrs by propidium iodide staining based flow cytometry (reference value: 41.49%); type: functional
MCF7 [3] = experiment: Induction of apoptosis in human MCF7 cells assessed as upregulation of Bax after 48 hrs by Western blot analysis; type: functional, cell-based
Method in brief: (§2)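 MCF-7 cells treated 48 h at 0, 0.75, 1.5 and 3 µM, lysed, and spun at 14000 g for 10 min at 4 °C. Protein was measured by BCA and 25 µg lysate run on 12% SDS-PAGE, then transferred to nitrocellulose and blocked with 5% milk. Blots were probed overnight at 4 °C with monoclonal antibodies to Bcl-2, Bax, cyto-c, caspase-9, caspase-3 and GAPDH, with ECL detection.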

MCF7 [4] = experiment: Cell cycle arrest in human MCF7 cells assessed as accumulation at G1 phase after 48 hrs by propidium iodide staining based flow cytometry; type: functional
MCF7 [5] = experiment: Cell cycle arrest in human MCF7 cells assessed as accumulation at G2/M phase at 3 uM after 48 hrs by propidium iodide staining based flow cytometry (reference value: 22.40%); type: functional
MCF7 [6] = experiment: Induction of apoptosis in human MCF7 cells assessed as early apoptotic cells at 3 uM after 48 hrs by Annexin V-FITC/PI staining based flow cytometry (reference value: 4.10%); type: functional
MCF7 [7] = experiment: Induction of apoptosis in human MCF7 cells assessed as necrotic cells at 3 uM after 48 hrs by Annexin V-FITC/PI staining based flow cytometry (reference value: 0.19%); type: functional
MCF7 [8] = experiment: Induction of apoptosis in human MCF7 cells assessed as viable cells at 0.75 uM after 48 hrs by Annexin V-FITC/PI staining based flow cytometry (reference value: 93.72%); type: functional; conditions: MCF7, 48 h, read-out: Activity
MCF7 [9] = experiment: Induction of mitochondrial membrane depolarization in human MCF7 cells assessed as collapse of mitochondrial membrane potential at 3 uM after 48 hrs by JC-1 staining based flow cytometry (reference value: 1.61%); type: functional
Method in brief: (§3)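 Log-phase MCF-7 cells treated at 0, 0.75, 1.5 and 3 µM for 48 h, washed with PBS, then stained with JC-1 in the dark per kit instructions. The percentage of cells with collapsed membrane potential was measured by flow cytometry relative to untreated control.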

MCF7 [10] = experiment: Induction of apoptosis in human MCF7 cells assessed as viable cells at 1.5 uM after 48 hrs by Annexin V-FITC/PI staining based flow cytometry (reference value: 93.72%); type: functional; conditions: MCF7, 48 h, read-out: Activity
MCF7 [11] = experiment: Induction of apoptosis in human MCF7 cells assessed as late apoptotic cells at 3 uM after 48 hrs by Annexin V-FITC/PI staining based flow cytometry (reference value: 1.99%); type: functional
MCF7 [12] = experiment: Induction of apoptosis in human MCF7 cells assessed as viable cells at 3 uM after 48 hrs by Annexin V-FITC/PI staining based flow cytometry (reference value: 93.72%); type: functional; conditions: MCF7, 48 h, read-out: Activity
MCF7 [13] = experiment: Induction of apoptosis in human MCF7 cells assessed as increase in cytochrome c release at 0.75 to 3 uM after 48 hrs by Western blot analysis; type: functional, cell-based; method in brief: as §2
MCF7 [14] = experiment: Induction of apoptosis in human MCF7 cells assessed as increase in caspase-3 level at 0.75 to 3 uM after 48 hrs by Western blot analysis; type: functional, cell-based; method in brief: as §2
MCF7 [15] = experiment: Cell cycle arrest in human MCF7 cells assessed as accumulation at G2/M phase at 0.75 uM after 48 hrs by propidium iodide staining based flow cytometry (reference value: 22.40%); type: functional
MCF7 [16] = experiment: Cell cycle arrest in human MCF7 cells assessed as accumulation at S phase at 0.75 uM after 48 hrs by propidium iodide staining based flow cytometry (reference value: 36.11%); type: functional
MCF7 [17] = experiment: Cell cycle arrest in human MCF7 cells assessed as accumulation at G1 phase at 3 uM after 48 hrs by propidium iodide staining based flow cytometry (reference value: 41.49%); type: functional
MCF7 [18] = experiment: Cell cycle arrest in human MCF7 cells assessed as accumulation at G1 phase at 1.5 uM after 48 hrs by propidium iodide staining based flow cytometry (reference value: 41.49%); type: functional
MCF7 [19] = experiment: Cell cycle arrest in human MCF7 cells assessed as accumulation at G2/M phase at 1.5 uM after 48 hrs by propidium iodide staining based flow cytometry (reference value: 22.40%); type: functional
MCF7 [20] = experiment: Induction of apoptosis in human MCF7 cells assessed as early apoptotic cells at 1.5 uM after 48 hrs by Annexin V-FITC/PI staining based flow cytometry (reference value: 4.10%); type: functional
MCF7 [21] = experiment: Induction of apoptosis in human MCF7 cells assessed as necrotic cells at 1.5 uM after 48 hrs by Annexin V-FITC/PI staining based flow cytometry (reference value: 0.19%); type: functional
MCF7 [22] = experiment: Induction of apoptosis in human MCF7 cells assessed as late apoptotic cells at 1.5 uM after 48 hrs by Annexin V-FITC/PI staining based flow cytometry (reference value: 1.99%); type: functional
MCF7 [23] = experiment: Induction of mitochondrial membrane depolarization in human MCF7 cells assessed as collapse of mitochondrial membrane potential at 0.75 uM after 48 hrs by JC-1 staining based flow cytometry (reference value: 1.61%); type: functional; method in brief: as §3
MCF7 [24] = experiment: Cell cycle arrest in human MCF7 cells assessed as accumulation at S phase at 1.5 uM after 48 hrs by propidium iodide staining based flow cytometry (reference value: 36.11%); type: functional
MCF7 [25] = experiment: Induction of apoptosis in human MCF7 cells assessed as late apoptotic cells at 0.75 uM after 48 hrs by Annexin V-FITC/PI staining based flow cytometry (reference value: 1.99%); type: functional
MCF7 [26] = experiment: Induction of apoptosis in human MCF7 cells assessed as necrotic cells at 0.75 uM after 48 hrs by Annexin V-FITC/PI staining based flow cytometry (reference value: 0.19%); type: functional
MCF7 [27] = experiment: Induction of mitochondrial membrane depolarization in human MCF7 cells after 48 hrs by JC-1 staining based flow cytometry; type: functional, cell-based; method in brief: as §3
MCF7 [28] = experiment: Cell cycle arrest in human MCF7 cells assessed as accumulation at S phase at 3 uM after 48 hrs by propidium iodide staining based flow cytometry (reference value: 36.11%); type: functional
MCF7 [29] = experiment: Induction of apoptosis in human MCF7 cells assessed as increase in caspase-9 level at 0.75 to 3 uM after 48 hrs by Western blot analysis; type: functional, cell-based; method in brief: as §2
MCF7 [30] = experiment: Induction of mitochondrial membrane depolarization in human MCF7 cells assessed as collapse of mitochondrial membrane potential at 1.5 uM after 48 hrs by JC-1 staining based flow cytometry (reference value: 1.61%); type: functional; method in brief: as §3
MCF7 [31] = experiment: Induction of apoptosis in human MCF7 cells assessed as downregulation of Bcl-2 after 48 hrs by Western blot analysis; type: functional, cell-based; method in brief: as §2
MCF7 [32] = experiment: Induction of apoptosis in human MCF7 cells assessed as early apoptotic cells at 0.75 uM after 48 hrs by Annexin V-FITC/PI staining based flow cytometry (reference value: 4.10%); type: functional
MCF7 [33] = experiment: Induction of apoptosis in human MCF7 cells after 48 hrs by Annexin V-FITC/PI staining based flow cytometry; type: functional, cell-based

## O=C(OCCCCOc1ccc(-c2cc(=O)c3c(O)c(O)c(O)cc3o2)cc1)c1ccc(N(CCCl)CCCl)cc1
L02
  IC50: > 50 µM
MCF7 [1]
  IC50: 3.55 µM
Bel-7402
  IC50: 9.07 µM
A549
  IC50: 21.5 µM

## O=C(OCCCCOc1ccc(-c2cc(=O)c3c(O)c4c(cc3o2)OCCO4)cc1)c1ccc(N(CCCl)CCCl)cc1
L02
  IC50: > 50 µM
MCF7 [1]
  IC50: > 50 µM
Bel-7402
  IC50: 37.6 µM
A549
  IC50: > 50 µM

## O=C(OCCCCCOc1ccc(-c2cc(=O)c3c(O)c(O)c(O)cc3o2)cc1)c1ccc(N(CCCl)CCCl)cc1
L02
  IC50: > 50 µM
MCF7 [1]
  IC50: 4.78 µM
Bel-7402
  IC50: 4.59 µM
A549
  IC50: 23.5 µM

## COc1cc2oc(-c3ccc(OCCCOC(=O)c4ccc(N(CCCl)CCCl)cc4)cc3)cc(=O)c2c(O)c1OC
L02
  IC50: > 50 µM
MCF7 [1]
  IC50: > 50 µM
Bel-7402
  IC50: 27.8 µM
A549
  IC50: > 50 µM

## O=c1[nH]cc(F)c(=O)[nH]1 [FLUOROURACIL]
MCF7 [1]
  IC50: 27.9 µM
Bel-7402
  IC50: 18.7 µM
A549
  IC50: 2.05 µM

## COc1cc2oc(-c3ccc(OCCCCCOC(=O)c4ccc(N(CCCl)CCCl)cc4)cc3)cc(=O)c2c(O)c1OC
L02
  IC50: > 50 µM
MCF7 [1]
  IC50: > 50 µM
Bel-7402
  IC50: 32.5 µM
A549
  IC50: > 50 µM

## O=C(O)CCCc1ccc(N(CCCl)CCCl)cc1 [CHLORAMBUCIL]
L02
  IC50: > 50 µM
MCF7 [1]
  IC50: > 50 µM
Bel-7402
  IC50: > 50 µM
A549
  IC50: > 50 µM

## O=C(OCCCOc1ccc(-c2cc(=O)c3c(O)c(O)c(O)cc3o2)cc1)c1ccc(N(CCCl)CCCl)cc1
MCF7 [2]
  Activity: 44.16%
MCF7 [3]
  Activity: Dose-dependent effect
MCF7 [4]
  Activity: Dose-dependent effect
MCF7 [5]
  Activity: 11.47%
L02
  IC50: > 50 µM
MCF7 [1]
  IC50: 1.5 µM
MCF7 [6]
  Activity: 38.48%
MCF7 [7]
  Activity: 3.26%
MCF7 [8]
  viability at 0.75 µM: 83.8%
MCF7 [9]
  Activity: 64.8%
MCF7 [10]
  viability at 1.5 µM: 68.8%
MCF7 [11]
  Activity: 26.73%
MCF7 [12]
  viability at 3 µM: 31.5%
MCF7 [13]
  Activity: Active
MCF7 [14]
  Activity: Active
MCF7 [15]
  Activity: 21.17%
MCF7 [16]
  Activity: 34.67%
MCF7 [17]
  Activity: 59.49%
MCF7 [18]
  Activity: 50.99%
MCF7 [19]
  Activity: 18.56%
MCF7 [20]
  Activity: 19.85%
MCF7 [21]
  Activity: 1.85%
Bel-7402
  IC50: 7.96 µM
MCF7 [22]
  Activity: 9.46%
MCF7 [23]
  Activity: 19.61%
MCF7 [24]
  Activity: 30.44%
MCF7 [25]
  Activity: 3.92%
MCF7 [26]
  Activity: 0.17%
MCF7 [27]
  Activity: Dose-dependent effect
A549
  IC50: > 50 µM
MCF7 [28]
  Activity: 29.04%
MCF7 [29]
  Activity: Active
MCF7 [30]
  Activity: 43.48%
MCF7 [31]
  Activity: Dose-dependent effect
MCF7 [32]
  Activity: 12.07%
MCF7 [33]
  Activity: Dose-dependent effect

## COc1cc2oc(-c3ccc(OCCCCOC(=O)c4ccc(N(CCCl)CCCl)cc4)cc3)cc(=O)c2c(O)c1OC
L02
  IC50: > 50 µM
MCF7 [1]
  IC50: > 50 µM
Bel-7402
  IC50: 25.7 µM
A549
  IC50: 47.3 µM

## O=C(OCCCOc1ccc(-c2cc(=O)c3c(O)c4c(cc3o2)OCCO4)cc1)c1ccc(N(CCCl)CCCl)cc1
L02
  IC50: > 50 µM
MCF7 [1]
  IC50: 45 µM
Bel-7402
  IC50: > 50 µM
A549
  IC50: 44.5 µM

## O=C(OCCCCCOc1ccc(-c2cc(=O)c3c(O)c4c(cc3o2)OCCO4)cc1)c1ccc(N(CCCl)CCCl)cc1
L02
  IC50: > 50 µM
MCF7 [1]
  IC50: 34.7 µM
Bel-7402
  IC50: 45.7 µM
A549
  IC50: > 50 µM
